Measured values taken from PMC3129977 (ACS chemical neuroscience, 2011).

Columns and labels:
[1] = target: Aβ plaques in brain sections from an AD patient (Homo sapiens, UniProt P05067); assay: Staining of frozen human brain tissue sections; details: 60 μM probe in PBS, 30 min
Procedure, shortened: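 Frozen AD brain sections were dried for 1 h, passed through 100%, 95% and 70% ethanol (5 min each), rinsed in water, and equilibrated 15 min in PBS. Probe was diluted 1:50 from 3 mM PBS stock to 60 μM final and applied for 30 min at room temperature. Sections were PBS-washed, coverslipped and imaged by epifluorescence. Plaque/background intensity was normalized to a reference probe, as mean ± SD, n = 10 measurements per probe.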

aggregated Aβ42 peptides [2] = target: T1, aggregated Aβ42 peptides (Homo sapiens, UniProt P05067); details: earlier report; cited from earlier work
T1 sequence (P05067 672-713 limits assumed): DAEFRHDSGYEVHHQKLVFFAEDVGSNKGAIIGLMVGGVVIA

aggregated Aβ42 peptides [3] = target: T1, aggregated Aβ42 peptides; assay: Fluorescence studies with aggregated Aβ peptides; format: binding
[4] = free probe 4 μM, 5% DMSO in nanopure water, before mixing with aggregated Aβ42
[5] = probe 4 μM after mixing with aggregated Aβ42 (5 μM)

Sequence of Aβ plaques in brain sections from an AD patient (P05067 672-711 limits assumed): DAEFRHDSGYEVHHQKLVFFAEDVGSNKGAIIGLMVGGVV

## COCCOCCOCCOC(=O)/C(C#N)=C/c1ccc2cc(N3CCCCC3)ccc2c1 [Compound 6]
[1]
  Fluorescence contrast between plaques and surrounding tissue: weaker observed contrast
  Staining of Aβ plaques: stained
Aggregated Aβ42 peptides [2]
  Fluorescence change upon binding to Aβ fibrils: large increase in fluorescence intensity
Aggregated Aβ42 peptides [3]; [4]
  Em. max before: 590 nm
  Exc. max before: 415 nm
Aggregated Aβ42 peptides [3]; [5]
  Em. max after: 545 nm
  Exc. max after: 410 nm
Aggregated Aβ42 peptides [3]; probe 4 μM, aggregated Aβ42 5 μM
  Fold increase in emission intensity upon association with aggregated Aβ42: 7.7 fold
